Compound activity deposited in PubChem by several laboratories.
STAT3 blocker: IL-6 driven STAT3 reporter inhibitors, primary screen, U3A cells, luciferase, luminescence, MLSCN library; IL-6 STAT3-luciferase reporter; host cell line lacks STAT1; inhibition, % at 5.5 µM; 190,000 tested, 0.89% active; AID 862, 2007;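 active means inhibition above the mean inhibition across all screened compounds plus 3 SD, cut at about 44% in these data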;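 further: 0% = DMSO only wells and 100% = 100 µM nifuroxazide control wells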
STAT1 blocker: STAT1 signaling inhibitors, primary screen, cell-based, HTS, luciferase reporter | NIH 3T3 STAT1-luciferase reporter, IFN-gamma, luminescence | inhibition, % at 5.5 µM | 200,000 tested, 0.35% active | AID 920, 2007;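 active means inhibition above a set limit, the mean inhibition across all tested compounds plus 3 SD, cut at about 34% in these data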;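 further: 0% = IFN-gamma with DMSO and 100% = IFN-gamma with 300 µM nifuroxazide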
NF-kB neuron act: activators of NF-kB expression in neurons, primary screen, cell-based, HTS; AID 1239, 2008; 190,000 tested, 1.6% active; fold change at 12.5 µM; human neuronal cells, NF-kB reporter expression; hits give high values; in the data active means fold change above about 3.3
STAT1 act-1: STAT1 signaling activators, primary screen, cell-based, HTS, luciferase reporter. NIH 3T3 STAT1-luciferase reporter, IFN-gamma, luminescence; 100% = IFN-gamma alone, no compound. activation (% of control), % at 5.5 µM. 200,000 tested, 2.6% active. AID 932, 2007;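 active means activation above the screen-wide mean activation plus 3 SD, cut at about 130% in these data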;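 further: raw ratio to IFN-gamma control signal so 100% means no change and 0% no light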
STAT3 act-1: IL-6 driven STAT3 reporter potentiators, primary screen, U3A cells, luciferase, luminescence, MLSCN library; IL-6 STAT3-luciferase reporter; 100% = signal with IL-6 EC80 alone; activation (% of control), % at 5.6 µM; 190,000 tested, 0.91% active; AID 871, 2007;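 active means activation above the screen-wide mean of compound activation plus 3 SD, cut at about 130% in these data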;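 further: 0% = background luminescence of wells with medium and substrate only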
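Material: STAT3-luciferase reporter U3A cells; Probe or stimulus: IL-6 (33 ng/mL); Incubation: compound pre-incubation 1 h before IL-6, then 6 h stimulation at 37 °C; Technique: luminescence from STAT3-driven luciferase reporter; Evaluation: % activation versus median of IL-6-stimulated wells; Controls: IL-6-only high control.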
APP 5'UTR act: activators of APP 5'UTR luciferase reporter, primary screen, SH-SY5Y cells; SH-SY5Y APP 5'UTR luciferase reporter, luminescence; zero percent = DMSO vehicle wells; 190,000 tested, 1% active; activation, % at 2 µM;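 active means activation above a set limit, based on mean plus 3 SD of controls, cut at about 140% in these data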
STAT3 act-2: STAT3 reporter potentiators, retest of hits, confirmation, U3A cells, luciferase, luminescence; AID 1267, 2008; potentiation (% of control), % at 5.7 µM; shares compounds with STAT3 act-1; 1,200 tested, 64% active; IL-6 potentiation; U3A cells lack STAT1; 100 means same as IL-6 alone;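 active means percent activation of the STAT3 luciferase reporter above a set limit taken from the earlier primary screen, cut at about 130% in these data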;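 further: 0% = background signal of medium plus substrate and 100% = median of IL-6 with DMSO wells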
NFkB act 2: NF-kB reporter activators in human cells, counter-screen for STAT3 activator project; shares compounds with STAT3 act-1; NF-kappaB reporter activation; activation (% of control), % at 5.7 µM; 1,200 tested, 11% active; in the data active means activation above about 120%;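 further: reporter induced by TNF-alpha stimulation; 100% = median of stimulated DMSO wells and 0% = no signal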
STAT1 act-2: STAT1 reporter activators, IFN-gamma induced, counter-screen for STAT3 activator project, cell-based, NIH 3T3, luciferase luminescence. shares compounds with STAT3 act-1. NIH 3T3 STAT1-luciferase reporter. activation (% of control), % at 5.7 µM. 1,200 tested, 13% active. AID 1318, 2008;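 active means activation above the solvent-only control well mean plus 3 SD, set per screening run, cut at about 120% in these data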;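 further: 100% = IFN-gamma with DMSO median signal so 100% means no change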
* = called active by the depositor; nt = no result given. Rows were chosen to be rich in hits. Some 4.9% of all compounds tested hit in one or more screens of this group.

SMILES | STAT3 blocker | STAT1 blocker | NF-kB neuron act | STAT1 act-1 | STAT3 act-1 | APP 5'UTR act | STAT3 act-2 | NFkB act 2 | STAT1 act-2
CCOC(=O)C(C)Sc1cc(CS(=O)(=O)c2ccccc2)nc(-c2ccccc2)n1 (centres undefined) | 14 | 0 | 0.91 | 100 | 93 | 23 | nt | nt | nt
Cc1ccc(C(=O)NCCc2ccc(S(N)(=O)=O)cc2)cc1[N+](=O)[O-] | 6 | 2 | 1.3 | 97 | 96 | 9 | nt | nt | nt
O=C(N/N=C/c1ccc(N2CCOCC2)cc1)C1CC1 | 11 | -5 | 0.93 | 101 | 95 | 3 | nt | nt | nt
Cc1nnc(SCc2nc3ccccc3s2)n1-c1ccccc1 | -51 | -15 | 1.1 | 112 | 147* | 85 | 149* | 113 | 134*
CN1CCc2c(sc3ncn4nc(-c5ccccc5O)nc4c23)C1 | -98 | -6 | 1.2 | 106 | 182* | -9 | 164* | 107 | 101
Cc1[nH]c2ccccc2c1-c1nc(-c2ccc(Cl)cc2)nnc1-c1ccccc1 | 2 | 6 | 1.4 | 93 | 99 | 34 | nt | nt | nt
O=C([C@H](Cc1ccc(O)cc1)n1cc(CCO)nn1)N1CCNCC1 | nt | 1 | 0.96 | 100 | nt | -7 | nt | nt | nt
O=[N+]([O-])c1cc2c(cc1C=Nc1ccccc1)OCO2 | 2 | 2 | 1.1 | 99 | 103 | 3 | nt | nt | nt
Oc1cccc(C2c3[nH]c4ccccc4c3CCN2Cc2ccoc2)c1 (centres undefined) | -40 | 8 | 1.2 | 90 | 138* | 7 | 137* | 102 | 94
CN(C)S(=O)(=O)N1CCCC(C(=O)c2ccc(-c3ccccc3)cc2)C1 (centres undefined) | 10 | 4 | 1 | 94 | 97 | 18 | nt | nt | nt
C#CC[N+]1(CC#Cc2ccc(C)cc2)CCCCC1 | 15 | -7 | 0.73 | 106 | 90 | -1 | nt | nt | nt
CC(OC(=O)c1cccnc1SCc1cc(=O)n2ccccc2n1)c1ccccn1 (centres undefined) | -69 | -7 | 0.96 | 107 | 153* | 4 | 134* | 100 | 99
Clc1ccc2c(NCc3ccccn3)ncnc2c1 | -47 | -1 | 0.88 | 101 | 140* | 0 | 137* | 108 | 118
COc1ccc(S(=O)(=O)N2Cc3ccccc3CC2C(=O)Nc2nccs2)cc1 (centres undefined) | -46 | -23 | 1.6 | 121 | 140* | 180* | 110 | 112 | 120
CC(=O)c1cccc2c(O)c(C3=Nc4ccccc4C3=O)[nH]c12 | -42 | -5 | 4.1* | 105 | 138* | 105 | 152* | 136* | 181*
COc1cnn(-c2ccc(C)cc2)c(=O)c1Br | 11 | -24 | 1.8 | 121 | 100 | 14 | nt | nt | nt
Cc1ccc2cc(C)c3nnc(SCC(=O)Nc4nc5c(s4)CCCC5)n3c2c1 | 4 | 8 | 0.63 | 93 | 97 | 8 | nt | nt | nt
COc1ccc(Cl)cc1NC(=O)Nc1ccc(Br)cn1 | -72 | 7 | 1 | 92 | 160* | -8 | 144* | 101 | 90
CC(C(=O)N1CCc2ccccc21)N1CCc2ccccc2C1 (centres undefined) | -47 | 6 | 1 | 94 | 146* | 11 | 119 | 103 | 102
O=C(Nc1ccccc1)Nc1cccc2cccnc12 | -62 | -23 | 2.5 | 121 | 150* | 126 | 147* | 136* | 152*
